Data set [1] has as its target T1, Glucose-dependent insulinotropic receptor (Homo sapiens, UniProt Q8TDV5).
T1 sequence (Q8TDV5 whole entry): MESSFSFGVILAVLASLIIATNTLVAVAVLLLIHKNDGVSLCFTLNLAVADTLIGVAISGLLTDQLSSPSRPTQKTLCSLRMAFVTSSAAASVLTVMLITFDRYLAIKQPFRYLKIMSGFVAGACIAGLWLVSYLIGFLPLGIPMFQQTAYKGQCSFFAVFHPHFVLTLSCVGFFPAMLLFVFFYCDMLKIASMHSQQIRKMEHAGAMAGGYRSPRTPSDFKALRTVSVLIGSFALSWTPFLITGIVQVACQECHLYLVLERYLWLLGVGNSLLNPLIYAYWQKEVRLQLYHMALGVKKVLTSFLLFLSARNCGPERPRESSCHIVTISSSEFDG
Kind of data set: Agonist activity at human GPR119 expressed in CHO cells co-expressing cyclic AMP response element-luciferase reporter gene incubated for 2 hrs by steady-glo luciferase assay. Type of data set: functional, cell-based. Summed up:
(§1)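 CHO cells stably expressing human or rat GPR119 were seeded at 10,000 cells/well in MEMα with 10% FBS and Geneticin and grown overnight at 37 °C. After one wash, cells were exposed to compounds at various concentrations in MEMα/20 mM HEPES/0.1% BSA for 2 h. cAMP-driven luciferase was read with Steady-Glo and normalized to vehicle and reference wells. EC50 is the mean, n = 2.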

The target in a further data set is hERG (KCNH2) (Homo sapiens, UniProt Q12809). Put plainly: Inhibition of human ERG expressed in CHO cells at 10 uM at holding potential of -80 mV by patch clamp method. In kind it is cell-based. The settings on record: CHO cells expressing human ERG.
hERG (KCNH2), sequence (Q12809 whole entry): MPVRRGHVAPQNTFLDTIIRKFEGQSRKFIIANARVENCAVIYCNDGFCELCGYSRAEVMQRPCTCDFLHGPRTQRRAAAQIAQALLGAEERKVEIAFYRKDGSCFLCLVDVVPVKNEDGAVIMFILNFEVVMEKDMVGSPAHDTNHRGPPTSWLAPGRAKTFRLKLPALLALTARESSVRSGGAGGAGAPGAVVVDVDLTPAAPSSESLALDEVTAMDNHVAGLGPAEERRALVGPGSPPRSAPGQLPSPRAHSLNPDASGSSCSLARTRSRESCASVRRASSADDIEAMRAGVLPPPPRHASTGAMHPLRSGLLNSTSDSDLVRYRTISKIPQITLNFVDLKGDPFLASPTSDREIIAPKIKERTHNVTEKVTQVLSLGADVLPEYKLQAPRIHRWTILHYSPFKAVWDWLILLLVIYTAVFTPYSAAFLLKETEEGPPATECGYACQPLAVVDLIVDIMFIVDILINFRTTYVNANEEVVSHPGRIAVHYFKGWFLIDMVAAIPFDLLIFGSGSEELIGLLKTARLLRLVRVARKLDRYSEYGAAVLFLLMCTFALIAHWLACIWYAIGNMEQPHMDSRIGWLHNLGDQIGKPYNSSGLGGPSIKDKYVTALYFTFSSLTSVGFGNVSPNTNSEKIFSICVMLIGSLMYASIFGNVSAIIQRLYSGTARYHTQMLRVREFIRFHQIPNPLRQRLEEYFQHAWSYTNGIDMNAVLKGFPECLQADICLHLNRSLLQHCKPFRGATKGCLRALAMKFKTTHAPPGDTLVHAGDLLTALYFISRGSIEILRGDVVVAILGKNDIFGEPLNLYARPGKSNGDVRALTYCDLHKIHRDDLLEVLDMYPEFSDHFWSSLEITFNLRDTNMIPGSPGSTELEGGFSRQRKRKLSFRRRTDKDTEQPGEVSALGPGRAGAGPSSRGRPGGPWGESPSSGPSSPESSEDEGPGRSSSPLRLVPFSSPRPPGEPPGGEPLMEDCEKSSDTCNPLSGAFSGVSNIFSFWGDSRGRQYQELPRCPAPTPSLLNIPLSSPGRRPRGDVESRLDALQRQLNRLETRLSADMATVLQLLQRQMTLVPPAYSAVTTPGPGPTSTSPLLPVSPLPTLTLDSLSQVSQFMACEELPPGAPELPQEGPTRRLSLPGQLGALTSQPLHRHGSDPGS
Data set [2] can be described thus: Partition coefficient, logD between 1-octanol and pH 7.4 aqueous buffer by chromatographic analysis. Type of data set: physicochemical. The settings on record: 1-octanol/pH 7.4 aqueous buffer. The method in brief:
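LogD between 1-octanol and aqueous buffer at pH 7.4 was determined by a chromatographic procedure adapted from a published method.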

Data set [3] can be described thus: Intrinsic clearance in human liver microsomes. Type of data set: ADME, Microsome. The settings on record: read-out: CLH. The method in brief:
(§2)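 Human or rat liver microsomes (0.2 mg/mL protein) were incubated with 1 μM compound in 50 mM potassium phosphate, pH 7.4. The reaction was started with an NADPH-generating system and stopped with acetonitrile at 15 and 30 min. Parent compound was quantified by LC/MS/MS, and CLint (μL/min/mg) was taken from the slope of the concentration–time plot.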

A short description of data set [4]: Hepatic clearance in human liver microsomes measured up to 30 mins by LC/MS/MS analysis. Type of data set: ADME, Microsome. The settings on record: read-out: CLH. The method in brief:
as §2

Data set [5] can be described thus: Hepatic clearance in rat liver microsomes measured up to 30 mins by LC/MS/MS analysis. In kind it is ADME, Microsome. The settings on record: read-out: CLH. The method in brief:
as §2

The nature of data set [6]: Aqueous solubility of the compound at pH 6.8 by HPLC analysis. In kind it is physicochemical. The settings on record: buffer. The method in brief:
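DMSO stock solutions were added in small volumes to aqueous buffer at pH 6.8 and incubated. Precipitate was removed by filtration, and the filtrate was quantified by HPLC.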

Data set [7] has as its target T2, Glucose-dependent insulinotropic receptor (Rattus norvegicus, UniProt Q7TQN8).
T2 sequence (Q7TQN8 whole entry): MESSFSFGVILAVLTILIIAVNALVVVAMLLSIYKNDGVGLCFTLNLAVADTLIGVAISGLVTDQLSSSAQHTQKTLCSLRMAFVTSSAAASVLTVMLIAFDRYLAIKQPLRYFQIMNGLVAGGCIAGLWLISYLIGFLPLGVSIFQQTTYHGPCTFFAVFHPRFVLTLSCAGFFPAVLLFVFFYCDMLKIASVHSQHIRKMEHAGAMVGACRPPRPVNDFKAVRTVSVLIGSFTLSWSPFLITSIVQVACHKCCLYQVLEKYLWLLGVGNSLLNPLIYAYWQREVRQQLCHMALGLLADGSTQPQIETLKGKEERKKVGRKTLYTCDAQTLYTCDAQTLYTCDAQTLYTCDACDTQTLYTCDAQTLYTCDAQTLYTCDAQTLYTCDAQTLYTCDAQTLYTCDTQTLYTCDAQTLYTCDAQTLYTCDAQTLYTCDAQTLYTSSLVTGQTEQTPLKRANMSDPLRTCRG
Kind of data set: Agonist activity at rat GPR119 expressed in CHO cells co-expressing cyclic AMP response element-luciferase reporter gene incubated for 2 hrs by steady-glo luciferase assay. In kind it is functional, cell-based. The method in brief:
as §1

In data set [8] the target is T2, Glucose-dependent insulinotropic receptor. Put plainly: Agonist activity at rat GPR119 in golden hamster HIT-T15 cells assessed as induction of glucose-induced insulin secretion after 2 hrs by A1phaLISA. Type of data set: functional, cell-based. The method in brief:
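Hamster HIT-T15 beta cells were seeded at 5 × 10^4 cells/well and pre-incubated 2 h in KRBH with 0.2% BSA. They were then incubated 2 h at 37 °C with compound in KRBH containing 0.2% fatty-acid-free BSA and 10 mmol/L glucose. Secreted insulin was quantified by AlphaLISA. EC50 from n = 2.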

The target is the same in data set [9]. Put plainly: Agonist activity at rat GPR119 in GLUTag cells assessed as induction of GLP-1 secretion after 2 hrs by ELISA. Type of data set: functional, cell-based. The method in brief: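 Murine GLUTag L cells were seeded at 1 × 10^4 cells/well on poly-L-lysine and moved overnight to low-glucose DMEM. After a Hank's wash, cells were incubated 2 h at 37 °C with compound in KRBH containing 0.2% fatty-acid-free BSA and 10 mmol/L glucose. Active GLP-1 in the supernatant was measured by ELISA. EC50 from n = 2.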

The nature of data set [10]: Volume of distribution at steady state in rat at 0.1 mg/kg, iv administered as cassette dose by LC/MS/MS analysis. Particulars: in vivo. Type of data set: ADME, organism-based. Summed up: (§3)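 Intravenous cassette dosing at 0.1 mg/kg in rats (the methods text says non-fasted mice). Plasma was obtained from blood samples, deproteinized, centrifuged, and analysed by LC/MS/MS.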

Data set [11] can be described thus: Clearance in rat at 0.1 mg/kg, iv administered as cassette dose by LC/MS/MS analysis. Type of data set: ADME, organism-based. Particulars: in vivo. Summed up:
as §3

The nature of data set [12]: AUC in […] at 1 mg/kg, po administered as cassette dose by LC/MS/MS analysis. Type of data set: ADME, organism-based, Rattus norvegicus. Particulars: in vivo. Also noted: dose 1 mg/kg.
The nature of data set [13]: Mean residence time in rat at 1 mg/kg, po administered as cassette dose by LC/MS/MS analysis. Type of data set: ADME, organism-based. The settings on record: in vivo. Summed up:
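Rat cassette PK. Oral dose 1 mg/kg in 0.5% methylcellulose aqueous solution. The methods text says non-fasted mice. Blood was collected after dosing, and plasma was deproteinized and centrifuged. Compound in the supernatant was measured by LC/MS/MS.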

Data set [14] in a line: Oral bioavailability in […] at 1 mg/kg administered as cassette dose by LC/MS/MS analysis. Type of data set: ADME, organism-based, Rattus norvegicus. The settings on record: in vivo.
Data set [15] relates to Rattus norvegicus. Put plainly: Antidiabetic activity in NSTZ1.5 rat assessed as reduction in plasma glucose level at 0.3 to 3 mg/kg, po administered 60 mins prior to glucose challenge and measured up to 60 mins by OGTT. Type of data set: functional, organism-based. Particulars: dose 0.3-3 mg/kg.
Data set [16] concerns Rattus norvegicus. Kind of data set: Antidiabetic activity in orally dosed NSTZ1.5 rat assessed as reduction in insulin level administered 60 mins prior to glucose challenge and measured up to 60 mins by OGTT. Particulars: dose 0.3-3 mg/kg. In kind it is functional, organism-based.

Results on 18 compounds are retold here after ChEMBL document CHEMBL4811273, “Discovery of a novel series of GPR119 agonists: Design, synthesis, and biological evaluation of N-(Piperidin-4-yl)-N-(trifluoromethyl)pyrimidin-4-amine derivatives” (Bioorg Med Chem, 2021).

SMILES strings stand for the structures. In brackets after ≈: the same amount, converted by molar mass. Activity calls are given as the source filed them. The rule behind the calls is not given here. Bounds are passed on as bounds.

In the case of `COCCN(c1cc(N2CCc3cc(S(C)(=O)=O)ccc32)ncn1)C1CCN(C(=O)OC(C)(C)C)CC1`, the EC50 in [1] was found to be 29 nM. Further, the inhibition at 10 µM against hERG (KCNH2) came out at 120%. The compound also yielded a logD in data set [2] of 3.4.

In data set [1], `CC(C)(C)OC(=O)N1CCC(N(c2cc(OC3CCN(S(C)(=O)=O)CC3)ncn2)C(F)(F)F)CC1` displayed an EC50 of 3.6 nM.

Take `CN(c1cc(N2CCc3cc(S(C)(=O)=O)ccc32)ncn1)C1CCN(C(=O)OC(C)(C)C)CC1`: in data set [1], the response was half-maximal at 21 nM (EC50). For the same compound, at hERG (KCNH2), the inhibition at 10 µM was determined as 85%. Also, the logD in data set [2] is 3.2.

For the compound `CC(C)(C)OC(=O)N1CCC(N(c2cc(O[C@H]3CC[C@H](S(C)(=O)=O)CC3)ncn2)C(F)(F)F)CC1`, the EC50 in data set [1] was determined as 270 nM.

`CC(C)(C)OC(=O)N1CCC(Nc2cc(N3CCc4cc(S(C)(=O)=O)ccc43)ncn2)CC1`: the midpoint of the response in [1], the EC50, lay at 300 nM. In addition, the inhibition at 10 µM at hERG (KCNH2) worked out at 80%. For the same compound, the logD in data set [2] turned out to be 2.7.

Turning to `CC(C)(C)OC(=O)N1CCC(N(c2cc(N3CCc4cc(S(C)(=O)=O)ccc43)ncn2)C(F)(F)F)CC1`, a half-maximal response in data set [1] (EC50) required 2.5 nM. In addition, the inhibition at 10 µM at hERG (KCNH2) came out at 13%. This compound also displayed a logD in data set [2] of 4.1.

Consider `CC(C)(C)OC(=O)N1CCC(N(CC2CC2)c2cc(N3CCc4cc(S(C)(=O)=O)ccc43)ncn2)CC1`, for which the EC50 in [1] is 51 nM. Also, the inhibition at 10 µM at hERG (KCNH2) stood at 100%. The compound further registered a log distribution coefficient (logD) in [2] of 4.1.

In turn, `CN(c1cc(N(C2CCN(C(=O)OC(C)(C)C)CC2)C(F)(F)F)ncn1)C1CCN(S(C)(=O)=O)CC1` had an EC50 in data set [1] of more than 10000 nM.

Turning to `CC(C)(C)OC(=O)N1CCC(N(c2cc(OC3CN(S(C)(=O)=O)C3)ncn2)C(F)(F)F)CC1`, the EC50 in data set [1] stood at 7100 nM.

In data set [1], `CC(C)(C)OC(=O)N1CCC(N(c2cc(OCC3CN(S(C)(=O)=O)C3)ncn2)C(F)(F)F)CC1` showed an EC50 of 960 nM.

In data set [1], `CCCN(c1cc(N2CCc3cc(S(C)(=O)=O)ccc32)ncn1)C1CCN(C(=O)OC(C)(C)C)CC1` registered an EC50 of 18 nM. The inhibition at 10 µM at hERG (KCNH2) was 94%. In data set [2], the logD was found to be 4.

As to `CC(C)(C)OC(=O)N1CCC(N(c2cc(NC3CCN(S(C)(=O)=O)CC3)ncn2)C(F)(F)F)CC1`, in data set [1], the EC50 was found to be 43 nM.

For `CC(C)c1noc(N2CCC(Oc3cc(N4CCc5cc(N6CCC[C@H](O)C6=O)ccc54)ncn3)CC2)n1`, in data set [3], the microsomal CLint came to 10 µL/min/mg.

In data set [1], `CC(C)c1noc(N2CCC(N(c3cc(OC4CCN(S(C)(=O)=O)CC4)ncn3)C(F)(F)F)CC2)n1` displayed an EC50 of 2.7 nM. The microsomal CLint is 108 µL/min/mg in data set [4] and 36 µL/min/mg in data set [5]. The same compound registered a solubility in data set [6] of 29 µg/mL (≈ 54.4 µM).

As to `CC(C)c1noc(N2CCC(N(c3cc(N4CCc5cc(S(C)(=O)=O)ccc54)ncn3)C(F)(F)F)CC2)n1`, in data set [1], it took 2.9 nM to reach a half-maximal effect (EC50). The logD in [2] was 3.79. In data set [6], this compound came in with a solubility of less than 0.22 µg/mL.

With `CC(C)(F)c1noc(N2CCC(N(c3cc(OC4CCN(S(C)(=O)=O)CC4)ncn3)C(F)(F)F)CC2)n1`, the EC50 in data set [1] amounted to 4.6 nM; in data set [7] it was 24 nM; in data set [8], 4.8 nM; in [9], 3.8 nM. Also, the inhibition at 10 µM on hERG (KCNH2) was 19%. In addition, the values for the microsomal CLint in [4], in [5] and in data set [3] were 27 µL/min/mg, less than 1 µL/min/mg and 27 µL/min/mg, respectively. The compound further gave a solubility in [6] of 21 µg/mL (≈ 38.1 µM). The Vdss in [10] was 1.27 L/kg. The clearance in data set [11] is 6.22 mL/min/kg. The AUC in data set [12] was 1540 ng·h/mL. The MRT in data set [13] was 4.05 h. Also, the bioavailability in data set [14] was determined as 57%. Besides, the outcome in the data set on Rattus norvegicus [15] was Active. Besides, the Activity result in the data set on Rattus norvegicus [16] is “Dose-Dependent Effect”.

For the compound `CS(=O)(=O)N1CCC(Oc2cc(N(C3CCN(c4nc(C5CC5)no4)CC3)C(F)(F)F)ncn2)CC1`, a half-maximal effect in data set [1] (EC50) was put at 5.4 nM. The microsomal CLint in [4] amounted to 31 µL/min/mg; in data set [5], 13 µL/min/mg. In data set [6], the solubility came to 15 µg/mL (≈ 28.2 µM).

Compound `CCN(c1cc(N2CCc3cc(S(C)(=O)=O)ccc32)ncn1)C1CCN(C(=O)OC(C)(C)C)CC1` returned an EC50 in data set [1] of 14 nM. Further, at hERG (KCNH2), the inhibition at 10 µM was 116%. The same compound registered a logD in [2] of 3.5.
